M4 antag: antagonists of human muscarinic M4 receptor (CHRM4); P08173; CHO-hM4 cells, ACh EC80, Fluo-8 calcium fluorescence; inhibition, % at 3 µM; 360,000 compounds, 0.73% hits; AID 624125;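 active = inhibition above its plate's cutoff, the mean inhibition of sample wells plus 3 SD, cut at about 27% in these data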;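 note: 0% = acetylcholine EC80 with DMSO and 100% = DMSO without agonist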
Target sequence (P08173 whole entry, looked up): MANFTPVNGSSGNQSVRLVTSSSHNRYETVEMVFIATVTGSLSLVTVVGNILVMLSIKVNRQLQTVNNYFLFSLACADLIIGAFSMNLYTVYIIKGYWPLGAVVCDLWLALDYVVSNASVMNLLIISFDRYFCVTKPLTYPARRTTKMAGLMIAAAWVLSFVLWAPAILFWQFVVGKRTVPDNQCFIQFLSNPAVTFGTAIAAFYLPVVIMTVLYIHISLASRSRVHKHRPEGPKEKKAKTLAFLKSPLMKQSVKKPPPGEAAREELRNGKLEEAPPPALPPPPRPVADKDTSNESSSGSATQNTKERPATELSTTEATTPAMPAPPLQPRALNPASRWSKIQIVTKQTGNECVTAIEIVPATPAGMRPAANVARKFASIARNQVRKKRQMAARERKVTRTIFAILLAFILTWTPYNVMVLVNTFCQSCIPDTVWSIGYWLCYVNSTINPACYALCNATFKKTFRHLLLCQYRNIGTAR
CHRM5 antagonist: blocks acetylcholine activation of human M5 receptor; CHO-hM5 cells, Fluo-8 calcium fluorescence, ACh EC80; inhibition, % at 3 µM; 360,000 compounds, 0.59% hits;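 active = inhibition above a per-plate cutoff, the mean of that plate's test compounds plus 3 SD, cut at about 27% in these data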;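 note: 0% = acetylcholine EC80 with DMSO and 100% = DMSO without agonist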
M5 PAM: CHRM5 positive allosteric modulation; CHO-K1 hM5, Fluo-8 calcium, ACh EC20 PAM; 0% = ACh EC20, 100% = ACh EC100; AID 624038; activation, % at 3 µM; 360,000 compounds, 0.3% hits; P08912;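 active = activation above the run cutoff, the mean activation of all test compounds plus 3 SD, cut at about 18% in these data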
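Probe or stimulus: acetylcholine, EC20 level; Assay system: human M5 receptor in CHO-K1 cells; Schedule: compound preincubation 140 s before EC20 acetylcholine addition; Technique: intracellular calcium via Fluo-8 fluorescence; Dosing: single-point, 3 µM nominal; Read-out basis: percent activation from peak-over-basal fluorescence ratio, scaled EC20-to-EC100 acetylcholine; Repeats: one well per compound, no replicates.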
M4 ag: CHRM4 agonism in calcium assay; 360,000 compounds, 0.14% hits; CHO-K1 hM4/Gqi5, Fluo-8 calcium fluorescence; vehicle 0%, full acetylcholine response 100%; P08173; activation, % at 3 µM;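 active = activation above the run mean over all test wells plus 3 SD, cut at about 32% in these data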;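 note: peak over basal fluorescence ratio per well then scaled between controls; 0% = DMSO wells and 100% = acetylcholine at EC100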
CHRM4 PAM: positive allosteric modulators of human muscarinic M4 receptor; P08173; CHO-K1 hM4/Gqi5, Fluo-8 calcium fluorescence, ACh EC20; 0% = ACh EC20, 100% = maximal ACh; activation, % at 3 µM; 360,000 compounds, 0.4% hits; AID 624126;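 active = activation above its plate's cutoff, the mean activation of sample wells plus 3 SD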
M5 ag: CHRM5 agonism in calcium assay; 360,000 compounds, 0.19% hits; CHO-K1 hM5 cells, Fluo-8 calcium fluorescence; 0% DMSO wells, 100% maximal acetylcholine response; P08912; AID 624037; activation, % at 3 µM;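 active = activation above the run's mean over test compounds plus 3 SD, cut at about 23% in these data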;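 note: signal is peak over basal fluorescence ratio across the kinetic read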
The depositor's hits bear a star. Rows were chosen to be rich in hits. Some 1.9% of all compounds tested hit in one or more screens of this group.

SMILES	M4 antag	CHRM5 antagonist	M5 PAM	M4 ag	CHRM4 PAM	M5 ag
CS(=O)(=O)N(CC(=O)N1CCc2ccccc2C1)Cc1ccc(F)cc1	-3	14	1	2	-2	-8
CC(C)CNC(=O)NC1(C(F)(F)F)Oc2ccccc2O1	1	0	5	4	-2	2
O=C(Oc1ccc(N2C(=O)C3C4CCC(C4)C3C2=O)cc1)c1ccco1 (centres undefined)	1	13	-4	2	1	-4
COC(=O)C(Cc1ccc(OC(=O)c2ccc(Cl)cc2)cc1)N1Cc2ccccc2C1=O (centres undefined)	28*	30*	-25	10	-13	-2
CC(C)Cn1c(-c2ccccc2F)n[nH]c1=S	8	46*	2	1	18	-4
CCOc1ccc(S(=O)(=O)N2CCOCC2)cc1NC(=O)CCN1C(=O)NC2(CCCC2)C1=O	-2	0	-1	0	5	0
Cc1ccc2cc(CN(CCN(C)C)C(=S)Nc3ccccc3)c(=O)[nH]c2c1C	-11	37*	-24	2	6	43*
CN1CCN(NC(=S)NC2CCCCC2)CC1	-4	7	-8	1	0	-9
O=C1NC(=O)C(c2ccccc2)(c2ccccn2)N1 (centres undefined)	-3	11	-1	1	4	2
CCOC(=O)c1sc(=NC(=O)c2ccc(S(=O)(=O)N(C)c3ccccc3)cc2)n(C)c1C	-1	-6	5	2	27*	-1
COC(=O)c1ccc(CN2CCN(C3CCCCC3)C(CCO)C2)cc1 (centres undefined)	60*	-8	7	0	-50	-21
CCn1c(/N=C/c2ccccc2O)nc2ccccc21	-13	6	12	0	5	-4
Cc1ccc(S(=O)(=O)Nc2cccc(/C=C/C(=O)O)c2)cc1	0	-1	46*	1	8	-3
CN(Cc1ccccc1O)CC1CCCN(CCc2ccc(Cl)cc2)C1 (centres undefined)	37*	6	-28	3	-14	-22
Nc1ccccc1SC1CC(=O)N(c2ccc(Cl)c(Cl)c2)C1=O (centres undefined)	14	28*	-15	15	-16	3
CC(C(=O)NCC1(c2ccccc2)CCCC1)N1CCOCC1 (centres undefined)	23	1	1	0	-14	-2
CC(=O)OCCn1c2nc(=O)[nH]c(=O)c-2nc2cc(C)c(C)cc21	37*	42*	-30	229*	-18	418*
CCN1C(=O)[C@H]2[C@@H](c3ccc(-c4ccccc4)cc3)N[C@@](Cc3ccccc3)(C(=O)OC)[C@H]2C1=O	-14	5	1	0	17	-2
CCn1c(=O)c([N+](=O)[O-])c(N2CCOCC2)c2ccccc21	4	-4	7	0	3	-2
NC(=O)N/N=C/c1c(F)c(F)c(F)c(F)c1F	-7	4	2	1	3	-1
COc1ccc(NC(=O)CSC2=C(C#N)C(c3ccco3)C3=C(CCCC3=O)N2)c(OC)c1 (centres undefined)	2	42*	-13	4	1	-5
CCCCn1c(N)c(N(CCC(C)C)C(=O)c2cc(Cl)nc3ccccc23)c(=O)[nH]c1=O	-3	-13	26*	0	9	3
CC(=O)Nc1ccc(NC(=O)c2nc(S(=O)(=O)Cc3cccc(C)c3)ncc2Cl)cc1	18	17	-7	0	-7	-6
CCOc1ccccc1C1c2[nH]c3ccccc3c2C[C@H]2C(=O)N(C3CCN(Cc4ccccc4)CC3)CC(=O)N12 (some centres undefined)	-4	16	-4	7	-15	-2
CCN(CC)CCn1c2c(c(SCC(=O)Nc3ccc(C(C)C)cc3)nc1=O)CCCC2	-24	2	-2	0	14	-8
SMILES	M4 antag	CHRM5 antagonist	M5 PAM	M4 ag	CHRM4 PAM	M5 ag
CCCC1(c2ccccc2)NC(=O)N(CC(=O)NCc2ccc(OC)cc2)C1=O (centres undefined)	2	2	-1	2	21*	-4
COc1ccc(Cc2n[nH]c(=S)n2NC(=O)Nc2ccc(Cl)c(Cl)c2)cc1	23	30*	-24	14	-34	6
O=C(Nc1nc(-c2ccccc2)c(-c2ccccc2)o1)c1ccc(F)cc1	-3	9	34*	2	3	-1
C[C@H](CO)N1C[C@H](C)[C@H](CN(C)S(=O)(=O)c2ccccc2F)OCc2cnnn2CCCC1=O	0	-9	3	1	-5	1
Cn1nc(C(F)(F)F)c(-c2ccc(F)cc2)c1NC(=O)Nc1ccc(F)cc1	10	33*	-23	15	-14	-2
CCN(CC)CCCN(C(=O)c1ccc(Br)cc1)c1nc(-c2ccc(OC)cc2)cs1	9	-2	3	9	46*	-4
CCOC(=O)N1CCC(N2CCN(C3CCCC3)C(CCO)C2)CC1 (centres undefined)	80*	-3	-5	1	-21	-11
COc1cc2c(cc1NC(=O)C(C)Sc1ccc(NC(C)=O)cc1)oc1ccccc12 (centres undefined)	18	30*	-18	15	-14	6
S=C(NCCc1ccc(Cl)cc1)Nc1ccc(Cl)cc1Cl	9	35*	-18	7	-16	-2
CCn1c2c(c(=N)c3c1CCC3)CCC2	-3	32*	-11	1	-2	-4
CCC(=O)N[C@H]1C=C[C@H](CC(=O)OC)O[C@@H]1CO	8	-4	6	0	-1	2
O=C(c1ccccc1Nc1ccc(SC(F)F)cc1)N1CCCCC1	20	1	6	0	36*	-4
CCCn1ncc(/C=N/O)c1C	-7	3	1	0	-2	-1
CCN(C(=O)COC(=O)CNC(=O)c1ccc(Cl)cc1Cl)c1c(N)n(Cc2ccccc2)c(=O)[nH]c1=O	11	9	-4	0	2	0
NC(=S)Nn1c(-c2ccccc2)nc2ccccc2c1=O	-2	-4	22*	2	18	2
CCn1c(CNc2ccc(C)cc2)nnc1SCC(=O)NCc1ccccc1	1	3	-1	1	31*	-5
COc1ccc(CN(CCC(c2ccc(F)cc2)C2CCOC(C)(C)C2)C(=O)c2ccco2)cc1 (centres undefined)	30*	36*	-20	7	-22	0
CCOC(=O)CS(=O)(=O)c1nc(-c2ccccc2)cc(C(F)(F)F)n1	38*	15	9	2	-8	-11
